Data reported in ChEMBL document CHEMBL1781992, “A novel monocarbonyl analogue of curcumin, (1E,4E)-1,5-bis(2,3-dimethoxyphenyl)penta-1,4-dien-3-one, induced cancer cell H460 apoptosis via activation of endoplasmic reticulum stress signaling pathway” (J Med Chem, 2011).
Active and inactive are the calls of the source. The calls are words filed in the database; no cut-off is given here.

Experiments:
[1] = test system: NCI-H460; assay: Cytotoxicity against human NCI-H460 cells assessed as reduction of cell viability at 5 to 30 uM after 24 hrs by CellTiter-Glo analysis; format: functional, cell-based
Summary of the method: (§1)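 H460 cells (5 × 10^3/well) seeded overnight, then given fresh medium containing compound from DMSO stock (final 5, 10, 20 μM; 2.5–30 μM in the figure) for 24 h. Viability measured with CellTiter-Glo and expressed as percent of vehicle-treated cells; Student's t test.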

[2] = test system: NCI-H460; assay: Induction of apoptosis in human NCI-H460 cells assessed as activation of caspase 9 activation at 20 uM after 24 hrs by Western blot analysis; format: functional, cell-based
[3] = test system: NCI-H460; assay: Induction of apoptosis in human NCI-H460 cells at 5 to 30 uM after 24 hrs by flow cytometric analysis; format: functional, cell-based
[4] = test system: NCI-H460; assay: Induction of CHOP mRNA expression in human NCI-H460 cells after 12 hrs by real time quantitative PCR analysis; format: functional, cell-based
Summary of the method: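 H460 cells exposed to a concentration range for 6 or 12 h. CHOP mRNA measured by RT-PCR/qPCR and normalized to β-actin.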

[5] = test system: NCI-H460; assay: Induction of GRP78 mRNA expression in human NCI-H460 cells after 1 hrs by real time quantitative PCR analysis; format: functional, cell-based
Summary of the method: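 H460 cells treated across a concentration range for 1 h. GRP78 mRNA quantified by RT-qPCR, normalized to β-actin and expressed as percent of vehicle.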

[6] = test system: NCI-H460; assay: Antitumor activity against human NCI-H460 cells xenografted in ip dosed nude Balb/cA mouse assessed as decrease in tumor volume administered qd for 20 days; format: functional, organism-based
Summary of the method: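 BALB/cA nu/nu female athymic mice bearing sc right-flank xenografts (3 × 10^6 H460 cells in PBS); once-daily ip dosing began on day 10, when tumors reached 100–300 mm3. Water-soluble liposome preparation in PBS at 10 or 50 mg/kg; controls received liposome vehicle in PBS. Volume = lw²/2; T/C read on day 22. Seven mice per group, mean ± SD; Student's t test.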

[7] = test system: NCI-H460; assay: Induction of apoptosis in human NCI-H460 cells after 6 hrs by Flow cytometric analysis; format: functional, cell-based
Summary of the method: (§2)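 H460 cells plated for 6 h, then treated with 5, 10 or 20 μM. Cells washed, trypsin-EDTA detached and resuspended in PBS, then stained with annexin V and propidium iodide plus RNase and 0.1% Triton X-100 for 30 min at 37 °C before flow cytometry. Figure legend gives 6 h incubation.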

[8] = test system: NCI-H460; assay: Induction of apoptosis in human NCI-H460 cells assessed as morphological changes at 5 to 20 uM after 24 hrs by light microscopic analysis; format: functional, cell-based
Summary of the method: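 H460 cells treated at 5, 10 or 20 μM for 24 h; morphology imaged by light microscope at 20× magnification.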

[9] = test system: NCI-H460; assay: Induction of apoptosis in human NCI-H460 cells assessed as non-viable necrotic cells at 20 uM after 6 hrs by annexinV-propidium iodide staining based flow cytometric analysis relative to control; format: functional; summary of the method: as §2
[10] = test system: NCI-H460; assay: Induction of ATF-4 protein expression level in human NCI-H460 cells after 6 hrs by Western blot analysis; format: functional, cell-based
Summary of the method: (§3)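 H460 cells exposed to 20 μM for varying times, or to a range of concentrations for 6 h. ATF-4 and XBP-1 protein measured by Western blot with actin as loading control.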

[11] = test system: NCI-H460; assay: Induction of apoptosis in human NCI-H460 cells assessed as non-viable necrotic cells at 5 uM after 6 hrs by annexinV-propidium iodide staining based flow cytometric analysis relative to control; format: functional; summary of the method: as §2
[12] = test system: Mus musculus; assay: Toxicity in ICR mouse assessed as organ weight change at 400 to 800 mg/kg; format: organism-based; set-up: dose 400-800 mg/kg; settings: in vivo
[13] = test system: NCI-H460; assay: Cytotoxicity against human NCI-H460 cells assessed as reduction of cell viability at 5 to 20 uM after 24 hrs by CellTiter-Glo analysis; format: functional, cell-based; summary of the method: as §1
[14] = test system: NCI-H460; assay: Induction of apoptosis in human NCI-H460 cells assessed as activation of caspase 3 activity at 20 uM after 24 hrs by Western blot analysis; format: functional, cell-based
[15] = test system: Mus musculus; assay: Toxicity in ICR mouse assessed as mortality at 400 to 800 mg/kg; format: organism-based; set-up: dose 400-800 mg/kg; settings: in vivo
[16] = test system: NCI-H460; assay: Induction of XBP-1 protein level in human NCI-H460 cells at 20 uM after 6 hrs by Western blot analysis
[17] = test system: NCI-H460; assay: Induction of XBP-1 mRNA expression in human NCI-H460 cells after 3 hrs by real time quantitative PCR analysis
[18] = test system: NCI-H460; assay: Induction of CHOP protein expression in human NCI-H460 cells at 20 uM after 12 hrs by Western blot analysis; format: functional, cell-based
Summary of the method: (§4)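 H460 cells treated for 6–24 h, or across a range of concentrations. CHOP protein measured by Western blot, densitometry expressed as percent of control; Student's t test.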

[19] = test system: NCI-H460; assay: Induction of apoptosis in human NCI-H460 cells at 20 uM after 6 hrs by flow cytometric analysis; format: functional; summary of the method: as §2
[20] = test system: NCI-H460; assay: Induction of apoptosis in human NCI-H460 cells assessed as viable cells at 5 uM after 6 hrs by annexinV-propidium iodide staining based flow cytometric analysis relative to control; format: functional; settings: NCI-H460, 6 h, read-out: Activity; summary of the method: as §2
[21] = test system: NCI-H460; assay: Cytotoxicity against human NCI-H460 cells assessed as cell viability at 20 uM after 24 hrs by CellTiter-Glo analysis; format: functional; settings: NCI-H460, 24 h, read-out: Activity; summary of the method: as §1
[22] = test system: NCI-H460; assay: Induction of apoptosis in human NCI-H460 cells assessed as late apoptotic cells at 20 uM after 6 hrs by annexinV-propidium iodide staining based flow cytometric analysis relative to control; format: functional; summary of the method: as §2
[23] = test system: NCI-H460; assay: Induction of CHOP protein expression in human NCI-H460 cells after 6 to 24 hrs by Western blot analysis; format: functional, cell-based; summary of the method: as §4
[24] = test system: Mus musculus; assay: Toxicity in ICR mouse assessed as body weight change at 400 to 800 mg/kg; format: organism-based; set-up: dose 400-800 mg/kg; settings: in vivo
[25] = test system: NCI-H460; assay: Induction of apoptosis in human NCI-H460 cells assessed as viable cells at 20 uM after 6 hrs by annexinV-propidium iodide staining based flow cytometric analysis relative to control; format: functional; settings: NCI-H460, 6 h, read-out: Activity; summary of the method: as §2
[26] = test system: NCI-H460; assay: Cytotoxicity against human NCI-H460 cells after 72 hrs by MTT assay; format: functional, cell-based; settings: NCI-H460, 72 h
Summary of the method: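 H460 cells grown in RPMI 1640 with 5% FBS at 37 °C, 10% CO2, treated 24 h after seeding. Compounds in DMSO diluted into medium at final 100, 33.3, 11.1 and 3.7 μg/mL for 72 h. MTT (5 mg/mL in 0.9% NaCl) added for 3 h, formazan dissolved in DMSO and read at 570 nm; IC50 derived.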

[27] = test system: NCI-H460; assay: Induction of GRP78 mRNA expression in human NCI-H460 cells after 3 hrs by real time quantitative PCR analysis; format: functional, cell-based
Summary of the method: (§5)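 H460 cells treated across a concentration range for 3 h. GRP78 mRNA quantified by RT-qPCR, normalized to β-actin and expressed as percent of vehicle.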

[28] = test system: NCI-H460; assay: Induction of GRP78 mRNA expression in human NCI-H460 cells at 5 to 20 uM after 3 hrs by real time quantitative PCR analysis; format: functional, cell-based; summary of the method: as §5
[29] = test system: NCI-H460; assay: Induction of XBP-1 protein expression level in human NCI-H460 cells after 6 hrs by Western blot analysis; format: functional, cell-based; summary of the method: as §3

`COc1cccc(/C=C/C(=O)/C=C/c2cccc(OC)c2OC)c1OC` was tested, and the Activity [1] was “Active”, the Activity [2] was “Active” and the Activity [3] was “Active”. The Activity [4] was “Dose-dependent effect”, the Activity [5] was “Active” and the Activity [6] was “Dose-dependent effect”. The Activity [7] was “Dose-dependent effect”, the Activity [8] was “Active” and the Activity [9] was 1.48%. The Activity [10] was “Dose-dependent effect”, the Activity [11] was 0.55% and the Activity [12] was “Non-toxic”. For the same molecule, the Activity [13] was “Active”, the Activity [14] was “Active” and the Activity [15] was “Non-toxic”. The Activity [16] was “Active”, the Activity [17] was “Dose-dependent effect” and the Activity [18] was “Active”. It also gave an Activity [19] of 29.63%, a viability at 5 µM [20] of 89.4% and a viability at 20 µM [21] of 16%. For the same molecule, the Activity [22] was 11.56%, the Activity [23] was “Dose-dependent effect” and the Activity [24] was “Non-toxic”. The viability at 20 µM [25] was 57.3%, the IC50 [26] was 6.74 µM and the Activity [27] was “Dose-dependent effect”. The Activity [28] was “Active” and the Activity [29] was “Dose-dependent effect”.
